Experimental data published in ChEMBL document CHEMBL1143833, “Concentration-dependent synergy and antagonism within a triple antifungal drug combination against Aspergillus species: analysis by a new response surface model” (Antimicrob Agents Chemother, 2007).
In brackets after ≈: the same amount, converted by molar mass.

How the values were obtained:
Assay type in all cases: functional, organism-based
Aspergillus terreus = assay: Antifungal activity against Aspergillus terreus by broth microdilution method; conditions: for EC50: pooled result: one value given for 3 cell lines, strains, targets or settings
Procedure, shortened: (§1)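 RPMI 1640 with L-glutamine, no bicarbonate, buffered to pH 7.0 with 0.165 M MOPS. Conidial inoculum added to thawed plates. Incubated 48 h at 37°C, 95% humidity, plates unstacked. MIC taken as the lowest concentration with no visible growth. Growth also read at OD405 against conidium-free backgrounds, expressed as % of drug-free control. Run three times on separate days.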

Aspergillus flavus = assay: Antifungal activity against Aspergillus flavus by broth microdilution method; procedure, shortened: as §1
Aspergillus fumigatus = assay: Antifungal activity against Aspergillus fumigatus by broth microdilution method; procedure, shortened: as §1

Row | Compound | MIC (Aspergillus terreus) | EC50 (Aspergillus terreus) | MIC (Aspergillus flavus) | MIC (Aspergillus fumigatus)
1 | C[C@@H]1[C@H](O)[C@@H](C)/C=C/C=C/C=C/C=C/C=C/C=C/C=C/[C@H](O[C@@H]2O[C@H](C)[C@@H](O)[C@H](N)[C@@H]2O)C[C@@H]2O[C@](O)(C[C@@H](O)C[C@@H](O)[C@H](O)CC[C@@H](O)C[C@@H](O)CC(=O)O[C@H]1C)C[C@H](O)[C@H]2C(=O)O [AMPHOTERICIN B] | 0.5 µg/mL (≈ 0.541 µM) | 0.44 µg/mL (≈ 0.476 µM) | 0.5 µg/mL (≈ 0.541 µM) | 0.5 µg/mL (≈ 0.541 µM)
2 | CC[C@H](C)C[C@H](C)CCCCCCCCC(=O)N[C@H]1C[C@@H](O)[C@@H](NCCN)NC(=O)[C@@H]2[C@@H](O)CCN2C(=O)[C@H]([C@H](O)CCN)NC(=O)[C@H]([C@H](O)[C@@H](O)c2ccc(O)cc2)NC(=O)[C@@H]2C[C@@H](O)CN2C(=O)[C@H]([C@@H](C)O)NC1=O [CASPOFUNGIN] | > 128 µg/mL | 95.5 µg/mL (≈ 87.4 µM) | > 128 µg/mL | > 128 µg/mL
3 | C[C@@H](c1ncncc1F)[C@](O)(Cn1cncn1)c1ccc(F)cc1F [VORICONAZOLE] | 0.25 µg/mL (≈ 0.716 µM) | 0.23 µg/mL (≈ 0.658 µM) | 0.25 µg/mL (≈ 0.716 µM) | 0.25 µg/mL (≈ 0.716 µM)
